ChEMBL document CHEMBL2086351, “Α-aryl-N-alkyl nitrones, as potential agents for stroke treatment: synthesis, theoretical calculations, antioxidant, anti-inflammatory, neuroprotective, and brain-blood barrier permeability properties” (J Med Chem, 2012)
The source made the active and inactive calls. No cut-off for these calls is given here.

Columns and labels:
Mus musculus = test: Neuroprotective activity in NMRI mouse assessed as protection against tert-butyl hydroperoxide-mediated lethality at 150 mg/kg, ip administered 30 mins before t-BHP challenge measured after 1 to 24 hrs; assay type: functional; conditions: route intraperitoneal
[1] = tested on: Radical scavenging activity; test: Antioxidant activity assessed as DPPH radical scavenging activity at 0.5 mM after 2 hrs by spectrophotometric analysis; assay type: functional
Method in brief: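 DPPH radical test, measuring initial absorbance and absorbance after reaction spectrophotometrically.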

[2] = Neuroprotective activity in Sprague-Dawley rat primary cortical neurons assessed as reversal of oxygen-glucose deprivation-induced neuronal damage at 10 uM by treated 4 hrs after OGD challenge measured after 24 hrs by LDH release assay relative to control; assay type: functional, Cerebral cortex neuron
Method in brief: (§1)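 Primary cortical neurons, cultured 6–8 days, underwent 4 h oxygen–glucose deprivation followed by 24 h reperfusion. Compounds (1–250 μM) were added at reperfusion. Necrotic death was read as LDH release, normalized to untreated reperfusion cells as 100%. Four independent experiments; mean ± SEM; one-way ANOVA with Holm–Sidak post test.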

[3] = Neuroprotective activity in Sprague-Dawley rat primary cortical neurons assessed as reversal of oxygen-glucose deprivation-induced neuronal damage at 1 uM by treated 4 hrs after OGD challenge measured after 24 hrs by LDH release assay relative to control; assay type: functional, Cerebral cortex neuron; method in brief: as §1
[4] = Antioxidant activity against AAPH-induced lipid peroxidation assessed as induction time of inhibition at 0.1 mM; assay type: functional
[5] = biological target: Lipoxygenase (Glycine max) (UniProt Q39829); test: Inhibition of soybean lipoxygenase assessed as conversion of sodium linoleate to 13-hydroperoxylinoleic acid at 0.1 mM by competitive inhibition assay
Method in brief: (§2)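 Tested in vitro at 0.1 mM. The hydroxyl radical line measures competition with DMSO for hydroxyl radicals. Superoxide was generated at pH 7.4 and read as nitroblue tetrazolium reduction to formazan at 560 nm. LOX inhibition was measured by UV absorbance enzyme assay with plant lipoxygenase.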

[6] = Antioxidant activity assessed as inhibition of AAPH-induced lipid peroxidation at 0.1 mM by UV spectrophotometric analysis; assay type: functional
[7] = Permeability of the compound at pH 7.4 by PAMPA; assay type: ADME; conditions: read-out: permeability
Method in brief: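 PAMPA-BBB method of Di et al. (passive blood–brain barrier permeation). Effective permeability is reported as Pe in 10−6 cm s−1.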

[8] = Antioxidant activity assessed as Fe3+/ascorbic acid-induced hydroxyl radical scavenging activity at 0.1 mM after 30 mins; assay type: functional; method in brief: as §2
[9] = Induction of NO release in phosphate buffer at pH 7.4 assessed as nitrite level at 0.1 mM by nitrate reductase/NADPH based Griess assay in presence of L-cysteine; assay type: physicochemical; conditions: pH 7.4, 100 µM
Method in brief: (§3)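 Compounds at 100 μM final were dissolved in phosphate buffer pH 7.4 containing L-cysteine. Released NO was measured. Where indicated, 1 mM cysteine and a nitrate reductase/NADPH system were used. Sodium nitroprusside served as reference.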

[10] = Induction of NO release in phosphate buffer at pH 7.4 at 0.1 mM by Griess assay in presence of L-cysteine; assay type: physicochemical; conditions: pH 7.4, 100 µM; method in brief: as §3
[11] = Antioxidant activity assessed as superoxide anion radical scavenging activity at 0.1 mM after 10 mins by tetrazolium dye assay; assay type: functional; method in brief: as §2
[12] = Neuroprotective activity in Sprague-Dawley rat primary cortical neurons assessed as reversal of oxygen-glucose deprivation-induced neuronal damage at 250 uM by treated 4 hrs after OGD challenge measured after 24 hrs by LDH release assay relative to control; assay type: functional, Cerebral cortex neuron; method in brief: as §1
[13] = Neuroprotective activity in Sprague-Dawley rat primary cortical neurons assessed as reversal of oxygen-glucose deprivation-induced neuronal damage treated 4 hrs after OGD challenge measured after 24 hrs MTT assay; assay type: functional, cell-based; conditions: Cerebral cortex neuron
Method in brief: (§4)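 Primary cerebral cortex neurons, cultured 6–8 days, underwent 4 h oxygen–glucose deprivation. Compounds (0.1 μM–10 mM range) were added at the start of a 24 h reperfusion. Viability was read by MTT with untreated control as 100%. Neuroprotection = % recovery from the reperfusion-only value (0%) to control (100%). Three to five independent experiments; mean ± SEM.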

[14] = Neuroprotective activity in Sprague-Dawley rat primary cortical neurons assessed as reversal of oxygen-glucose deprivation-induced neuronal damage at 10 uM by treated 4 hrs after OGD challenge measured after 24 hrs MTT assay relative to control; assay type: functional, cell-based; conditions: Cerebral cortex neuron; method in brief: as §4
[15] = Neuroprotective activity in Sprague-Dawley rat primary cortical neurons assessed as reversal of oxygen-glucose deprivation-induced neuronal damage at 100 uM by treated 4 hrs after OGD challenge measured after 24 hrs MTT assay relative to control; assay type: functional, cell-based; conditions: Cerebral cortex neuron; method in brief: as §4
Rattus norvegicus = test: Antiinflammatory activity in Fisher 344 rat assessed as inhibition of carrageenan-induced paw edema at 0.01 mmol/kg, ip measured 3.5 hrs after carrageenan challenge; assay type: functional; conditions: Fisher 344, ip
Method in brief: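 Percent inhibition of carrageenan-induced rat paw oedema relative to untreated controls. Compounds given at 0.01 mmol/kg. Six animals per group in two independent experiments (n = 6 × 2), reported as mean ± SD. Significance versus controls by Student's t test.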

[16] = tested on: Radical scavenging activity; test: Antioxidant activity assessed as DPPH radical scavenging activity at 15 uM after 2 hrs by spectrophotometric analysis; assay type: functional
[17] = Neuroprotective activity in Sprague-Dawley rat primary cortical neurons assessed as reversal of oxygen-glucose deprivation-induced neuronal damage at 100 uM by treated 4 hrs after OGD challenge measured after 24 hrs by LDH release assay relative to control; assay type: functional, Cerebral cortex neuron; method in brief: as §1
[18] = Neuroprotective activity in Sprague-Dawley rat primary cortical neurons assessed as reversal of oxygen-glucose deprivation-induced neuronal damage at 5 mM by treated 4 hrs after OGD challenge measured after 24 hrs MTT assay relative to control; assay type: functional, cell-based; conditions: Cerebral cortex neuron; method in brief: as §4

SMILES	Activity (Mus musculus) [%]	TIME [4] [h]	inhibition [5]	inhibition [6]	Activity [8] [%]	Activity [9] [%]	Activity [10] [%]	Activity [11] [%]	other results
[O-]/[N+](=C\c1ccc(Br)o1)Cc1ccccc1	42	0	17%						Activity [1]: 8.6%; Activity [2]: 114.17%; Activity [3]: 61.87%
O=[N+]([O-])OCCOc1ccc(/C=[N+](\[O-])Cc2ccccc2)cc1	22	0.767	21%	64%	100				Papp [7]: 168 nm/s; Activity [3]: 47.48%
COc1cc(/C=[N+](\[O-])Cc2ccccc2)c(Br)cc1O		0.697	24%	87%	78	6	5	3	
CC(C)(C)/[N+]([O-])=C/c1ccc(OCCO[N+](=O)[O-])cc1	18	0	19%		98			19	Activity [1]: 0.6%; Activity [12]: 79.21%
COc1cc(Br)c(/C=[N+](\[O-])C(C)(C)C)cc1O		0.12		67%	72	3	2	11	
CC(Cc1ccc(O)c(O)c1)C(C)Cc1ccc(O)c(O)c1 (stereo not given)			40%						
CC(C)(C)c1cc(/C=[N+](\[O-])C(C)(C)C)cc(C(C)(C)C)c1O	80	0.29	inactive	9%					Activity [1]: 78.6%
Cc1c(C)c2c(c(C)c1O)CCC(C)(C(=O)O)O2 (stereo not given)		1.03		63%	73				
COc1cc(Br)c(/C=[N+](\[O-])C(C)(C)C)cc1OC		0.00867		47%	90	2	1	15	
COc1cc(Br)c(/C=[N+](\[O-])Cc2ccccc2)cc1OC		0.895	21%	inactive		1	1	16	
COc1cc(/C=[N+](\[O-])Cc2ccccc2)ccc1O		1.47		90%	52	10	9		Activity [13]: inactive
CC(C)(C)/[N+]([O-])=C/c1ccc(Br)o1	37	0	39%		95				Activity [1]: 0%; Activity [12]: 96.26%
O=[N+]([O-])OCCCOc1ccc(/C=[N+](\[O-])Cc2ccccc2)cc1	31	0.61	30%	81%	98				Activity [14]: 77.6%; Papp [7]: 220 nm/s; Activity [2]: 45.37%; Activity [15]: 83%
CC(C)(C)/[N+]([O-])=C/c1cccnc1Br		0.133	88%	40%	93	5.5	4	10	inhibition in vivo at 10 µmol/kg (Rattus norvegicus): 23.2%
COc1cc(/C=C/C(=O)CC(=O)/C=C/c2ccc(O)c(OC)c2)ccc1O									Activity [16]: 35%
COc1cc(/C=[N+](/C)[O-])ccc1O		0.3	59%	90%		8	7	11	Activity [13]: inactive

SMILES	Activity (Mus musculus) [%]	TIME [4] [h]	inhibition [5]	inhibition [6]	Activity [8] [%]	Activity [9] [%]	Activity [10] [%]	Activity [11] [%]	other results
CC(C)(C)/[N+]([O-])=C/c1ccccc1		0	83%	inactive	90	4.5	2	15	Activity [13]: inactive; Activity [12]: 73.2%; Activity [17]: 67.82%; Activity [18]: -13.4%
[O-]/[N+](=C\c1ccccc1)Cc1ccccc1		0.42		74%	97			24	
Cc1ccc2nc(Cl)c(/C=[N+](\[O-])Cc3ccccc3)cc2c1	72	1.3	inactive	37%	95			23	Activity [14]: 75.7%; Activity [1]: 42.3%; Activity [2]: 63.01%; Activity [17]: 66.82%; Activity [15]: 105%
Cc1ccc2nc(Cl)c(/C=[N+](\[O-])C(C)(C)C)cc2c1	70	0.945	inactive	85%	100			12	Activity [1]: 1.7%; Papp [7]: 150 nm/s; Activity [2]: 62.22%; Activity [3]: 70.17%
CC(C)(C)/[N+]([O-])=C/c1ccc(OCCCO[N+](=O)[O-])cc1	30	0.783	57%	49%	54			2	Activity [1]: 0.4%; Activity [17]: 55.57%
COc1ccc2c(c1)c(CC(=O)O)c(C)n2C(=O)c1ccc(Cl)cc1 [INDOMETHACIN]									inhibition in vivo at 10 µmol/kg (Rattus norvegicus): 47%
O=C(O)/C=C/c1ccc(O)c(O)c1								15	
C[N+](C)(C)CCOP(=O)(O)OP(=O)([O-])OC[C@H]1O[C@@H](n2ccc(N)nc2=O)[C@H](O)[C@@H]1O [CITICOLINE]									Activity [14]: 87.4%; Activity [12]: 84.64%; Activity [17]: 61.26%; Activity [15]: 53.2%
CC(C)(C)/[N+]([O-])=C/c1cccnc1Cl		0.497	59%	37%	30	4	2	5	
CC(C)(C)c1cc(/C=[N+](\[O-])Cc2ccccc2)cc(C(C)(C)C)c1O	82	1.38	inactive	61%	77			8	Activity [1]: 81.9%; Activity [12]: 56.95%; Activity [17]: 53.8%
C/[N+]([O-])=C/c1ccccc1		0.0167	22%	5%	77			8	Activity [13]: inactive; inhibition in vivo at 10 µmol/kg (Rattus norvegicus): 26.5%
COc1cc(Br)c(/C=[N+](\[O-])Cc2ccccc2)cc1O		1.41		89%		2	2	6	Activity [13]: inactive
COc1ccc2c(c1)cc(/C=[N+](\[O-])C(C)(C)C)n2C		0.73	31%	80%	79.5	5	3	5	
O=c1c(O)c(-c2ccc(O)c(O)c2)oc2cc(O)cc(O)c12									Activity [16]: 94.2%
CC(C)(C)/[N+]([O-])=C/c1c[nH]c2ccccc12		0.36	42%	57%	59	4.5	3	15	
